Test results reported in EPA's CvTdb concentration-time database.

Legend:
[1] = system: human; test: amount in urine after dosing (umol)
Method in brief: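 Points were largely digitised from plot screenshots with WebPlotDigitizer or otherwise copied from tables, and they remain in the units each source reported. They come from published in vivo toxicokinetic studies and two structured collections. Sampling and analytical methods follow each source and were often not reported.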

[2] = system: Rat; test: concentration in plasma after dosing; conditions: 6 h; dosed: Gemfibrozil; 50 mg/kg; oral; Male; Sprague-Dawley
[3] = system: Rat; test: concentration in plasma after dosing; conditions: 5 min; dosed: Perfluorohexanoic Acid; 40 mg/kg; iv; Male; F344
[4] = system: Rat; test: concentration in kidney after dosing; conditions: 864 h; dosed: Perfluorooctane Sulfonate; 20 mg/kg; oral; Male; Harlan Sprague Dawley

CC(C)(O)C(=O)O [2-hydroxyisobutyrate]
[1], dosed: methyl tert-butyl ether, oral
Conditions	amount in urine
0 h, 5 mg	0.0411
6.05 h, 15 mg	3.18
6.268 h, 5 mg	1.19
12.12 h, 5 mg	2.99
12.19 h, 15 mg	8.45
18.04 h, 15 mg	10.7
18.39 h, 5 mg	3.79
24.12 h, 15 mg	9.14
24.44 h, 5 mg	3.07
29.96 h, 15 mg	11.8
30.29 h, 5 mg	3.64
36.26 h, 15 mg	9.95
36.46 h, 5 mg	2.37
42.05 h, 15 mg	4.96
42.31 h, 5 mg	1.27
48.24 h, 15 mg	2.63
48.47 h, 5 mg	0.849
54.1 h, 15 mg	3.08
54.53 h, 5 mg	0.89
59.87 h, 15 mg	1.63
60.27 h, 5 mg	0.438
66.05 h, 15 mg	0.953
66.44 h, 5 mg	0.123
71.92 h, 15 mg	0.593
72.6 h, 5 mg	0.0411
77.99 h, 15 mg	0.596
83.85 h, 15 mg	0.357
90.03 h, 15 mg	0.279
95.89 h, 15 mg	0.322

[1], inhalation, duration: 4 hr
Conditions	amount in urine
0 h, dosed: methyl tert-butyl ether, 4.5 ppm	10.8
0.116 h, dosed: methyl tert-butyl ether, 38.7 ppm	17.8
0.1579 h, dosed: ethyl tert-butyl ether, 40.6 ppm	13.3
0.2123 h, dosed: ethyl tert-butyl ether, 4.5 ppm	11.1
6 h, dosed: ethyl tert-butyl ether, 40.6 ppm	41
6.115 h, dosed: ethyl tert-butyl ether, 4.5 ppm	19.1
6.219 h, dosed: methyl tert-butyl ether, 38.7 ppm	71.9
6.261 h, dosed: methyl tert-butyl ether, 4.5 ppm	20.2
12 h, dosed: ethyl tert-butyl ether, 40.6 ppm	65.3
12 h, dosed: methyl tert-butyl ether, 4.5 ppm	26.8
12.13 h, dosed: methyl tert-butyl ether, 38.7 ppm	147
12.31 h, dosed: ethyl tert-butyl ether, 4.5 ppm	23.3
18 h, dosed: ethyl tert-butyl ether, 40.6 ppm	61.2
18.26 h, dosed: methyl tert-butyl ether, 4.5 ppm	21.8
18.32 h, dosed: ethyl tert-butyl ether, 4.5 ppm	21.5
18.4 h, dosed: methyl tert-butyl ether, 38.7 ppm	149
24 h, dosed: ethyl tert-butyl ether, 40.6 ppm	50.2
24 h, dosed: methyl tert-butyl ether, 4.5 ppm	24.3
24.14 h, dosed: methyl tert-butyl ether, 38.7 ppm	134
24.23 h, dosed: ethyl tert-butyl ether, 4.5 ppm	20.8
30 h, dosed: ethyl tert-butyl ether, 40.6 ppm	70.5
30.26 h, dosed: methyl tert-butyl ether, 4.5 ppm	27.8
30.41 h, dosed: ethyl tert-butyl ether, 4.5 ppm	22.2
30.42 h, dosed: methyl tert-butyl ether, 38.7 ppm	132
36.1 h, dosed: methyl tert-butyl ether, 4.5 ppm	18.2
36.14 h, dosed: methyl tert-butyl ether, 38.7 ppm	85.6
36.21 h, dosed: ethyl tert-butyl ether, 40.6 ppm	51
36.28 h, dosed: ethyl tert-butyl ether, 4.5 ppm	14.6
42.16 h, dosed: ethyl tert-butyl ether, 40.6 ppm	41.8
42.16 h, dosed: methyl tert-butyl ether, 4.5 ppm	14.4
42.29 h, dosed: methyl tert-butyl ether, 38.7 ppm	63
42.3 h, dosed: ethyl tert-butyl ether, 4.5 ppm	13.6
48.13 h, dosed: methyl tert-butyl ether, 38.7 ppm	41.8
48.16 h, dosed: ethyl tert-butyl ether, 40.6 ppm	34.3
48.47 h, dosed: ethyl tert-butyl ether, 4.5 ppm	14.4
54.21 h, dosed: ethyl tert-butyl ether, 40.6 ppm	30.1
54.31 h, dosed: methyl tert-butyl ether, 38.7 ppm	48.6
60.15 h, dosed: methyl tert-butyl ether, 38.7 ppm	33.6
60.16 h, dosed: ethyl tert-butyl ether, 40.6 ppm	37.6
66.16 h, dosed: ethyl tert-butyl ether, 40.6 ppm	20.9
66.32 h, dosed: methyl tert-butyl ether, 38.7 ppm	24
72.06 h, dosed: methyl tert-butyl ether, 38.7 ppm	17.8
72.16 h, dosed: ethyl tert-butyl ether, 40.6 ppm	17.5

CC(O)C(C)(C)O (stereo not given) [2-methyl-2,3-butanediol]
[1], dosed: tert-amyl methyl ether, inhalation, duration: 4 hr
Conditions	amount in urine
0.2902 h, 38.4 ppm	3.72
6.051 h, 3.8 ppm	2.15
6.373 h, 38.4 ppm	16.5
12.12 h, 3.8 ppm	3.45
12.25 h, 38.4 ppm	30.5
18.08 h, 3.8 ppm	2.56
18.3 h, 38.4 ppm	29.8
24.08 h, 3.8 ppm	3.27
24.35 h, 38.4 ppm	31.2
30.04 h, 3.8 ppm	2.77
30.25 h, 38.4 ppm	25.2
36.13 h, 3.8 ppm	2.42
36.31 h, 38.4 ppm	28.1
42.02 h, 3.8 ppm	1.67
42.34 h, 38.4 ppm	17
47.89 h, 3.8 ppm	2.12
48.2 h, 38.4 ppm	23.9
54.05 h, 3.8 ppm	1.93
54.23 h, 38.4 ppm	14.1
59.94 h, 3.8 ppm	1.6
60.36 h, 38.4 ppm	18.1
66.02 h, 3.8 ppm	1.63
66.19 h, 38.4 ppm	12.1
71.9 h, 3.8 ppm	1.44
72.24 h, 38.4 ppm	11.2
225 s, 3.8 ppm	0.476

[1], dosed: tert-amyl methyl ether, oral
Conditions	amount in urine
0.2379 h, 5 mg	0.118
6.002 h, 15 mg	1.07
6.23 h, 5 mg	0.379
11.79 h, 15 mg	1.97
12.07 h, 5 mg	0.593
17.9 h, 15 mg	2.14
18.15 h, 5 mg	0.435
24 h, 15 mg	2.43
24.24 h, 5 mg	0.394
29.83 h, 15 mg	2.27
30.07 h, 5 mg	0.532
35.87 h, 15 mg	2.31
36.08 h, 5 mg	0.4
41.73 h, 15 mg	1.29
42.17 h, 5 mg	0.374
47.83 h, 15 mg	1.66
48.27 h, 5 mg	0.367
53.95 h, 15 mg	1.48
54.08 h, 5 mg	0.38
59.71 h, 15 mg	1.02
60.18 h, 5 mg	0.324
65.84 h, 15 mg	0.758
66.2 h, 5 mg	0.264
71.94 h, 15 mg	1.05
72 h, 5 mg	0.243
77.76 h, 15 mg	1.07
78.1 h, 5 mg	0.243
83.97 h, 15 mg	0.611
84.2 h, 5 mg	0.244
89.71 h, 15 mg	0.61
90 h, 5 mg	0.214
95.84 h, 15 mg	0.463
96.03 h, 5 mg	0.188
235 s, 15 mg	0.223

Cc1ccc(C)c(OCCCC(C)(C)C(=O)O)c1 [Gemfibrozil]
Conditions	concentration in plasma [ng/mL]
[2]	2930

O=C(O)C(F)(F)C(F)(F)C(F)(F)C(F)(F)C(F)(F)F [Perfluorohexanoic Acid]
Conditions	concentration in plasma [ng/mL]
[3]	18600

O=S(=O)([O-])C(F)(F)C(F)(F)C(F)(F)C(F)(F)C(F)(F)C(F)(F)C(F)(F)C(F)(F)F [Perfluorooctane Sulfonate]
Conditions	concentration in kidney [ng/g]
[4]	17800
